Values after ≈ are worked out from the molar mass of the structure shown. Active and inactive are the calls of the source. No cut-off for these calls is given here.
Assays:
[1] = tested on: Candida albicans; test: Antimicrobial activity against Candida albicans ATCC 90028 incubated for 24 hrs by microdilution assay; type: functional
Procedure, shortened: (§1)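 Two-fold serial dilutions of test solutions made in Mueller Hinton broth and inoculated. Incubated at 37°C for 24 h. MIC taken as the lowest concentration with no growth. Ciprofloxacin is the antibacterial reference, fluconazole the antifungal one, and DMSO the blank.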

[2] = tested on: Staphylococcus aureus; test: Antimicrobial activity against Staphylococcus aureus ATCC 25923 incubated for 24 hrs by microdilution assay; type: functional; procedure, shortened: as §1
[3] = tested on: MCF7; test: Cytotoxicity against human MCF7 cells assessed as cell growth inhibition incubated for 72 hrs by MTT assay; type: functional, cell-based; conditions: MCF7, 72 h
Procedure, shortened: (§2)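 Cells grown in RPMI-1640 with 10% FBS and seeded at 5×10^3 per well. After 24 h, serial concentrations given for 72 h at 37°C, 5% CO2. Then 5 mg/mL MTT stock added for 3 h, formazan dissolved in DMSO, A570 read. IC50 calculated from the curves.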

[4] = tested on: Pseudomonas aeruginosa; test: Antimicrobial activity against Pseudomonas aeruginosa ATCC 27853 incubated for 24 hrs by agar well diffusion assay; type: functional
Procedure, shortened: (§3)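 Nutrient agar spread with 100 µL inoculum: bacteria at 1×10^8 CFU/mL, fungi at 1×10^6 CFU/mL. 10 mm wells loaded with 100 µL of compound in DMSO (final 1 mg/mL). Bacteria incubated 24 h at 37 °C, fungi 48 h at 28 °C. Inhibition zones measured in mm. Ciprofloxacin and fluconazole standards at 1 mg/mL, DMSO negative control.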

[5] = tested on: Staphylococcus aureus; test: Antimicrobial activity against Staphylococcus aureus ATCC 25923 incubated for 24 hrs by agar well diffusion assay; type: functional; procedure, shortened: as §3
[6] = tested on: NFS-60; test: Cytotoxicity against mouse NFS60 cells assessed as cell growth inhibition incubated for 72 hrs by MTT assay; type: functional, cell-based; conditions: NFS-60, 72 h; procedure, shortened: as §2
[7] = tested on: Enterococcus faecalis; test: Antimicrobial activity against Enterococcus faecalis ATCC 29212 incubated for 24 hrs by agar well diffusion assay; type: functional; procedure, shortened: as §3
[8] = Selectivity index, ratio of IC50 for human WI38 cells to IC50 for human MCF7 cells; type: toxicity; conditions: WI38 cells versus MCF7 cells, read-out: Ratio IC50
Procedure, shortened: (§4)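 SI calculated as IC50 on normal Wi-38 fibroblasts divided by IC50 on the cancer cell line. Both came from 72 h MTT assays.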

[9] = Selectivity index, ratio of IC50 for human WI38 cells to IC50 for mouse NFS60 cells; procedure, shortened: as §4
[10] = Selectivity index, ratio of IC50 for human WI38 cells to IC50 for human HepG2 cells; type: toxicity; conditions: WI38 cells versus HepG2 cells, read-out: Ratio IC50; procedure, shortened: as §4
[11] = tested on: Candida albicans; test: Antimicrobial activity against Candida albicans ATCC 90028 incubated for 48 hrs by agar well diffusion assay; type: functional; procedure, shortened: as §3
[12] = tested on: Escherichia coli; test: Antimicrobial activity against Escherichia coli ATCC 25922 incubated for 24 hrs by microdilution assay; type: functional; conditions: ATCC 25922, 24 h; procedure, shortened: as §1
[13] = tested on: WI-38; test: Cytotoxicity against human WI38 cells assessed as cell growth inhibition incubated for 72 hrs by MTT assay; type: cell-based; conditions: for IC50: Homo sapiens, WI-38, 72 h; for EC100: human, wi-38, 72 h
Procedure, shortened: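 Wi-38 fibroblasts grown in DMEM with 10% FBS and seeded at 5×10^3 per well. Attachment 24 h, then serial concentrations for 72 h at 37°C, 5% CO2. MTT stock (5 mg/mL) added for 3 h at 37°C, DMSO solubilization, absorbance at 570 nm. IC50 estimated.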

[14] = tested on: HepG2; test: Cytotoxicity against human HepG2 cells assessed as cell growth inhibition incubated for 72 hrs by MTT assay; type: functional, cell-based; conditions: HepG2, 72 h; procedure, shortened: as §2
[15] = tested on: Escherichia coli; test: Antimicrobial activity against Escherichia coli ATCC 25922 incubated for 24 hrs by agar well diffusion assay; type: functional; procedure, shortened: as §3

Row | MIC [1] | MIC [2] | MIC [12] [µM] | SMILES | IC50 [3] [nM] | diameter of the inhibition zone (DIZ) [4] | diameter of the inhibition zone (DIZ) [5] | IC50 [6] [nM] | diameter of the inhibition zone (DIZ) [7] | selectivity ratio [8] | Ratio IC50 [9] | selectivity ratio [10] | diameter of the inhibition zone (DIZ) [11] | IC50 [13] [nM] | EC100 [13] [µM] | IC50 [14] [nM] | diameter of the inhibition zone (DIZ) [15] | MIC ([2]; ATCC 25923, 24 h) [µM]
1 | inactive | inactive | 3280 (≈ 1020 µg/mL) | COC1(Nc2ccc([N+](=O)[O-])cc2)C(=O)c2ccccc2C1=O | 25.4 | 14 mm | inactive | 32.8 | inactive | 2.11 | 1.637 | 1.49 | inactive | 53.7 | 0.043 | 36 | 14 mm | 
2 | inactive | inactive | 2480 (≈ 1020 µg/mL) | O=C(OC1(C(=O)Nc2ccc([N+](=O)[O-])cc2)CCCCC1)c1ccccc1[N+](=O)[O-] | 14.7 | 14 mm | inactive | 18.8 | inactive | 2.35 | 1.84 | 0.786 | inactive | 34.6 | 0.0067 | 44 | 12 mm | 
3 |  |  |  | O=C(/C=C/c1ccccc1)OC1(C(=O)Nc2ccc([N+](=O)[O-])cc2)CCCCC1 | 57.6 | inactive | inactive | 50.5 | inactive | 0.711 | 0.811 | 0.774 | inactive | 41 | 0.0197 | 52.9 | inactive | 
4 |  |  |  | CC1(C)CC(=O)C=C(Nc2ccc([N+](=O)[O-])cc2)C1 | 597 |  |  | 645 |  | 0.534 | 0.494 | 0.478 |  | 319 | 0.157 | 667 |  | 
5 |  |  |  | O=C(OC1(C(=O)Nc2ccc([N+](=O)[O-])cc2)CCCCC1)c1ccc(Br)cc1 | 237 |  |  | 236 |  | 2.21 | 2.216 | 1.84 |  | 523 | 0.0095 | 284 |  | 
6 |  |  |  | Cc1ccccc1C(=O)OC1(C(=O)Nc2ccc([N+](=O)[O-])cc2)CCCCC1 | 516 |  |  |  |  | 0.682 |  |  |  | 352 | 0.018 |  |  | 
7 |  |  |  | O=C(OC1(C(=O)Nc2ccc([N+](=O)[O-])cc2)C(=O)c2ccccc2C1=O)c1ccc(C(F)(F)F)cc1 | 393 |  |  | 484 |  | 5 | 4.057 | 4.59 |  | 1960 | 0.635 | 428 |  | 
8 |  |  |  | O=C(OC1(C(=O)Nc2ccc([N+](=O)[O-])cc2)CCCCC1)c1ccccc1 | 903 |  |  | 766 |  | 0.272 | 0.322 | 0.335 |  | 246 | 0.148 | 734 |  | 
9 |  |  |  | CCOC(=O)c1ccccc1C(=O)OC1(C(=O)Nc2ccc([N+](=O)[O-])cc2)CCCCC1 | 444 |  |  | 488 |  | 0.869 | 0.79 | 0.746 |  | 386 | 0.122 | 517 |  | 

Row | SMILES | MIC [1] | MIC [2] | MIC [12] [µM] | IC50 [3] [nM] | diameter of the inhibition zone (DIZ) [4] | diameter of the inhibition zone (DIZ) [5] | IC50 [6] [nM] | diameter of the inhibition zone (DIZ) [7] | selectivity ratio [8] | Ratio IC50 [9] | selectivity ratio [10] | diameter of the inhibition zone (DIZ) [11] | IC50 [13] [nM] | EC100 [13] [µM] | IC50 [14] [nM] | diameter of the inhibition zone (DIZ) [15] | MIC ([2]; ATCC 25923, 24 h) [µM]
10 | O=C(O)c1cn(C2CC2)c2cc(N3CCNCC3)c(F)cc2c1=O [CIPROFLOXACIN] |  |  | 3 (≈ 0.994 µg/mL) |  | 40 mm | 26 mm |  | 24 mm |  |  |  |  |  |  |  | 43 mm | 6 (≈ 1.99 µg/mL)
